SMILES strings stand for the structures. Converted amounts (≈) assume the structure as drawn.

The subject of assay [1] is Mucor mucedo. The assay is described as follows: Antifungal activity against Mucor mucedo ATCC 7941 at pH 7 after 5 days in absence of 10% beef serum. In kind it is functional.
Assay [2] deals with Trichophyton mentagrophytes. The assay is described as follows: Antifungal activity against Trichophyton mentagrophytes ATCC 9129 at pH 7 after 5 days in absence of 10% beef serum. In kind it is functional. Summed up: (§1)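 Agar-dilution MIC in Sabouraud dextrose agar at pH 5.6 or 7.0, with or without 10% beef serum. Plates were incubated at 28 °C for 5 days. MIC is the lowest concentration (µg/mL) giving 100% inhibition. Steps were 1 µg/mL up to 10, 2 µg/mL from 10–20, and 10 µg/mL from 20–100; 100 µg/mL was the top level, and no inhibition there is scored as >100.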

Assay [3] relates to Trichophyton mentagrophytes. The assay is described as follows: Antifungal activity against Trichophyton mentagrophytes ATCC 9129 at pH 5.6 after 5 days in absence of 10% beef serum. In kind it is functional. The procedure, abridged: as §1
The subject of assay [4] is Candida albicans. Briefly: Antifungal activity against Candida albicans ATCC 10231 at pH 7 after 5 days in presence of 10% beef serum. In kind it is functional.
In assay [5] the test system is Mucor mucedo. The assay is described as follows: Antifungal activity against Mucor mucedo ATCC 7941 at pH 7 after 5 days in presence of 10% beef serum. It is filed as functional.
Assay [6] deals with Candida albicans. The assay is described as follows: Antifungal activity against Candida albicans ATCC 10231 at pH 5.6 after 5 days in absence of 10% beef serum. It is filed as functional.
Assay [7] concerns Trichophyton mentagrophytes. The assay is described as follows: Antifungal activity against Trichophyton mentagrophytes ATCC 9129 at pH 5.6 after 5 days in presence of 10% beef serum. It is filed as functional. The procedure, abridged: as §1
The subject of assay [8] is Candida albicans. The assay is described as follows: Antifungal activity against Candida albicans ATCC 10231 at pH 7 after 5 days in absence of 10% beef serum. In kind it is functional.
Assay [9] relates to Aspergillus niger. Briefly: Antifungal activity against Aspergillus niger ATCC 1004 at pH 7 after 5 days in presence of 10% beef serum. It is filed as functional. The procedure, abridged: as §1
Assay [10] concerns Trichophyton mentagrophytes. The assay is described as follows: Antifungal activity against Trichophyton mentagrophytes ATCC 9129 at pH 7 after 5 days in presence of 10% beef serum. It is filed as functional. The procedure, abridged: as §1
Assay [11] concerns Mucor mucedo. Briefly: Antifungal activity against Mucor mucedo ATCC 7941 at pH 5.6 after 5 days in absence of 10% beef serum. It is filed as functional.
For assay [12], the system named is Aspergillus niger. The assay is described as follows: Antifungal activity against Aspergillus niger ATCC 1004 at pH 5.6 after 5 days in absence of 10% beef serum. It is filed as functional. Summed up:
as §1

Assay [13] concerns Candida albicans. Briefly: Antifungal activity against Candida albicans ATCC 10231 at pH 5.6 after 5 days in presence of 10% beef serum. It is filed as functional.
Assay [14] has as its system Mucor mucedo. Briefly: Antifungal activity against Mucor mucedo ATCC 7941 at pH 5.6 after 5 days in presence of 10% beef serum. In kind it is functional.
Assay [15] relates to Aspergillus niger. Briefly: Antifungal activity against Aspergillus niger ATCC 1004 at pH 7 after 5 days in absence of 10% beef serum. It is filed as functional. The procedure, abridged:
as §1

For assay [16], the system named is Aspergillus niger. Briefly: Antifungal activity against Aspergillus niger ATCC 1004 at pH 5.6 after 5 days in presence of 10% beef serum. It is filed as functional. Summed up:
as §1

The subject of assay [17] is Mucor mucedo. Briefly: Antifungal activity against Mucor mucedo ATCC 7941 at pH 5.6 after 20 h in presence of 10% beef serum. Conditions: ATCC 7941, 20 h.
Assay [18] relates to Candida albicans. The assay is described as follows: Antifungal activity against Candida albicans ATCC 10231 at pH 7 after 20 h in absence of 10% beef serum. Conditions: ATCC 10231, 20 h.
For assay [19], the system named is Candida albicans. The assay is described as follows: Antifungal activity against Candida albicans ATCC 10231 at pH 5.6 after 20 h in absence of 10% beef serum. The conditions noted are these: ATCC 10231, 20 h.
In assay [20] the test system is Mucor mucedo. Briefly: Antifungal activity against Mucor mucedo ATCC 7941 at pH 7 after 20 h in presence of 10% beef serum. The conditions noted are these: ATCC 7941, 20 h.
Assay [21] relates to Mucor mucedo. The assay is described as follows: Antifungal activity against Mucor mucedo ATCC 7941 at pH 7 after 20 h in absence of 10% beef serum. The conditions noted are these: ATCC 7941, 20 h.
Where [22] appears, read: Trichophyton mentagrophytes, ATCC 9129, 120 h, read-out: MIC.
Setting [23] is: Candida albicans, ATCC 10231, 120 h, read-out: MIC.
The mark [24] stands for this setting: Aspergillus niger, ATCC 1004, 120 h, read-out: MIC.
Setting [25] is: Mucor mucedo, ATCC 7941, 120 h, read-out: MIC.

As usually defined, the MIC is the lowest concentration found to suppress growth. Consider `COC(=O)C(Br)C(Br)C(=O)OC` (racemic), for which the MIC against Mucor mucedo [1] came out at 8 µg/mL (≈ 26.3 µM); in assay [2], 4 µg/mL (≈ 13.2 µM); in assay [3], 2 µg/mL (≈ 6.58 µM); with Candida albicans [4] it was 60 µg/mL; with Mucor mucedo [5], 14 µg/mL; against Candida albicans [6], 16 µg/mL (≈ 52.6 µM). The MIC amounted to 4 µg/mL in assay [7]; 30 µg/mL (≈ 98.7 µM) in the assay with Candida albicans [8]; 40 µg/mL in the assay with Aspergillus niger [9]; 10 µg/mL in assay [10]; 6 µg/mL (≈ 19.7 µM) with Mucor mucedo [11]; 14 µg/mL (≈ 46.1 µM) in the assay with Aspergillus niger [12]. Moreover, the minimum inhibitory concentration (MIC) in the assay with Candida albicans [13] amounted to 20 µg/mL; with Mucor mucedo [14], 9 µg/mL; against Aspergillus niger [15], 40 µg/mL (≈ 132 µM); in the assay on Aspergillus niger [16] it was 30 µg/mL.
As to `COC(=O)[C@@H](F)[C@@H](Br)C(=O)OC` (relative stereo), the minimum inhibitory concentration (MIC) is 2 µg/mL (≈ 8.23 µM) in [2] (setting [22]); less than 1 µg/mL in assay [3] (setting [22]); 30 µg/mL in the assay with Candida albicans [4] (setting [23]); 8 µg/mL with Mucor mucedo [17]; 2 µg/mL in assay [7] (setting [22]); 20 µg/mL (≈ 82.3 µM) against Candida albicans [18]. For the same molecule, the MIC in the assay on Aspergillus niger [9] (setting [24]) turned out to be 40 µg/mL; against Candida albicans [19] it was 9 µg/mL (≈ 37 µM); in assay [10] (setting [22]) it was 5 µg/mL; with Mucor mucedo [11] (setting [25]) it was 7 µg/mL (≈ 28.8 µM); with Aspergillus niger [12] (setting [24]) it was 20 µg/mL (≈ 82.3 µM); in the assay with Candida albicans [13] (setting [23]), 14 µg/mL. Also, the MIC in the assay with Mucor mucedo [20] came out at 12 µg/mL; in the assay on Aspergillus niger [15] (setting [24]), 40 µg/mL (≈ 165 µM); against Mucor mucedo [21], 8 µg/mL (≈ 32.9 µM); with Aspergillus niger [16] (setting [24]) it was 20 µg/mL.
Regarding `COC(=O)[C@H](F)[C@@H](Br)C(=O)OC` (relative stereo), the MIC is 3 µg/mL (≈ 12.3 µM) in assay [2] (setting [22]); less than 1 µg/mL in assay [3] (setting [22]); 16 µg/mL with Candida albicans [4] (setting [23]); 12 µg/mL in the assay with Mucor mucedo [17]; 3 µg/mL in assay [7] (setting [22]); 16 µg/mL (≈ 65.8 µM) with Candida albicans [18]. For the same molecule, the MIC in the assay with Aspergillus niger [9] (setting [24]) amounted to 40 µg/mL; against Candida albicans [19], 6 µg/mL (≈ 24.7 µM); in assay [10] (setting [22]), 6 µg/mL; in the assay on Mucor mucedo [11] (setting [25]), 12 µg/mL (≈ 49.4 µM); in the assay on Aspergillus niger [12] (setting [24]) it was 12 µg/mL (≈ 49.4 µM); in the assay with Candida albicans [13] (setting [23]) it was 8 µg/mL. Also, the MIC in the assay on Mucor mucedo [20] is 20 µg/mL; in the assay on Aspergillus niger [15] (setting [24]), 30 µg/mL (≈ 123 µM); against Mucor mucedo [21], 14 µg/mL (≈ 57.6 µM); with Aspergillus niger [16] (setting [24]), 14 µg/mL.
For `COC(=O)C(Br)C(Br)C(=O)OC` (stereo in doubt), the MIC in [2] was 9 µg/mL (≈ 29.6 µM); in assay [3] (setting [22]), 2 µg/mL (≈ 6.58 µM); with Candida albicans [4] (setting [23]) it was 70 µg/mL; in the assay with Mucor mucedo [17] it was 14 µg/mL; with Mucor mucedo [5] it was 30 µg/mL; in assay [7] it was 12 µg/mL. Further, the minimum inhibitory concentration (MIC) came to 50 µg/mL (≈ 165 µM) against Candida albicans [18]; 90 µg/mL in the assay with Aspergillus niger [9]; 20 µg/mL (≈ 65.8 µM) against Candida albicans [19]; 20 µg/mL in assay [10] (setting [22]); 6 µg/mL (≈ 19.7 µM) in the assay with Mucor mucedo [11] (setting [25]); 30 µg/mL (≈ 98.7 µM) against Aspergillus niger [12]. Besides, the MIC came to 30 µg/mL in the assay on Candida albicans [13] (setting [23]), 60 µg/mL (≈ 197 µM) with Aspergillus niger [15] (setting [24]), 12 µg/mL (≈ 39.5 µM) in the assay on Mucor mucedo [21] and 50 µg/mL in the assay on Aspergillus niger [16] (setting [24]).

The record behind these values is ChEMBL document CHEMBL3244142, “Antifungal properties of 2-bromo-3-fluorosuccinic acid esters and related compounds” (1977).
